T cruzi inh = blocks replication of Trypanosoma cruzi; T. cruzi beta-gal in NIH3T3, luminescence, 90 h; inhibition, % (no concentration beside the values); actives 1.4% (n = 300,000); AID 1885;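 active = mean inhibition across valid replicates above about 55%, limit read from the data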;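 also: signal also drops with host cell toxicity which is not excluded here; 0% = plate median of DMSO wells and 100% = zero luminescence signal; higher percent means less beta-gal luminescence so fewer parasites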
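compound dosing = single 50 nL compound addition per well in DMSO | material = NIH/3T3 host cells with β-galactosidase reporter T. cruzi | input = 5,000 host fibroblasts per well | timing = ≥90 h infection period, 3 h prior cell attachment | read-out basis = percent inhibition of parasite-derived β-gal signal | detection = GalScreen β-gal luminescence, detergent lysis, 60 min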
Dynein cargo inh = blocks dynein driven cargo transport along microtubules. 3617.4 mouse cells, GR-EGFP nuclear translocation imaging; test concentration mostly 20 µM; stimulated with dexamethasone, 1 µM; active compounds read low. z-score, hits read low. actives 0.47% (n = 220,000). AID 1381;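 active = plate z-score of nuclear minus cytoplasmic receptor signal below a set negative limit, without overly bright fluorescence or cell loss, cut at about -3.5 in these data, passing the limit was not always enough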;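 also: z-score of nuclear minus cytoplasmic ring GR-EGFP intensity difference per well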
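medium = tetracycline-free induction medium containing charcoal-stripped FBS | probe or stimulus = dexamethasone, 1.0 µM final | timing = 48 h induction, then 1 h compound, then 30 min agonist, 37 °C | detection = automated 10x imaging of fixed Hoechst-stained cells | read-out basis = nuclear versus cytoplasmic GR-EGFP signal, averaged per well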
XBP1 UPR activ = activators of adaptive arm of unfolded protein response (XBP1). actives 0.33% (n = 330,000). activation, % at 20 µM. CHO-XBP1 luciferase reporter, IRE1-XBP1 UPR activation, luminescence; percent of tunicamycin response, DMSO as zero. AID 463104;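 active = versus positive control, 20 µM dose yields 30% or more activation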;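 also: 100% = tunicamycin at 10 µg/mL and 0% = DMSO only wells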
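Assay system: IRE1-XBP1 luciferase reporter CHO line. Input: 1000 cells/well. Buffer or medium: F12 with 10% serum. Doses: 20 µM, 1% DMSO. Times: overnight seeding at 37 °C, 6 h compound treatment at 37 °C. Technique: Steady-Glo luciferase glow luminescence, 10 min after reagent addition.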
UPR CHOP act = apoptotic UPR (CHOP) activation; CHO-CHOP luciferase reporter, luminescence; percent of tunicamycin response over DMSO baseline; activation, % at 10 µM; actives 0.34% (n = 330,000); AID 449763;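 active = at 10 µM dose, activation of 40% or more, normalized to positive control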;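 also: 100% = tunicamycin at 10 µg/mL and 0% = DMSO alone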
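Assay system: CHO cells with stable CHOP pathway luciferase reporter; Buffer or medium: F12 plus 10% serum; Times: 16-18 h cell attachment, then 6 h compound exposure, 37 °C; Signal: luciferase luminescence; Read-out basis: percent activation relative to tunicamycin control; Control set: tunicamycin high control, DMSO low control.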
CHOP inh = inhibitors of CHOP induction in ER stress response. CHO-K1 CHOP-promoter luciferase, tunicamycin-induced, 15-18 h. inhibition, % at 10 µM. actives 3.8% (n = 220,000). AID 2732;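 active = compounds that reduced the stress-induced luciferase reporter signal by more than about 70% of percent inhibition, limit read from the data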;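 also: 0% = tunicamycin plus vehicle and 100% = wells without tunicamycin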
Lmaj promast = inhibitors of Leishmania major promastigote growth; actives 9% (n = 200,000); inhibition, % at 10 µM; AID 1063; Leishmania major promastigotes, resazurin fluorescence viability; in the data active = inhibition above about 50%;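 also: promastigotes grown with compound for 44 hours at 28 °C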
An asterisk follows results filed as active; ? = inconclusive; . = not tested or not shown. Only a selection was taken, and hits are over-represented in it overall.

SMILES	T cruzi inh	Dynein cargo inh	XBP1 UPR activ	UPR CHOP act	CHOP inh	Lmaj promast
Cc1ccc(S(=O)(=O)N(C)C)cc1NC(=S)NC12CC3CC(CC(C3)C1)C2	21	1.4	.	.	36	78*
Cc1nc(CCNS(=O)(=O)c2cccnc2)cs1	-36	2.7	-1	1	11	.
O=C(Nc1nc(=O)c2ccccc2s1)c1ccc(F)cc1	?	-1	1	4	91*	0
CC1CCCN(CC(O)COCc2ccc3c(c2)OCO3)C1 (configuration not stated)	1	-0.062	1	-1	-3	4
CCOc1ccc(-n2c(SCC(=O)N3CCc4ccccc43)nnc2-c2c[nH]c3ccccc23)cc1	5	-1	-2	-1	-17	-6
COC(=O)Nc1ccc2c(c1)N(C(=O)CCN1CCOCC1)c1ccccc1S2	40	-0.68	0	-1	10	8
O=C(c1cccc(Br)c1)N1CCN(S(=O)(=O)N2CCCCC2)CC1	-2	.	-4	-1	.	.
Nc1ncnc2c1ncn2[C@@H]1O[C@H](COP(=O)(O)OP(=O)(O)OP(=O)(O)OP(=O)(O)OC[C@@H]2O[C@H](n3cnc4c(N)ncnc43)C(O)[C@@H]2O)[C@H](O)C1O (some centres not stated)	.	.	.	.	19	.
Cc1ccccc1N=Cc1cc2c(cc1O)OC(N)=C(C#N)C2c1ccccc1 (configuration not stated)	-9	1.3	0	2	89*	12
Cc1ccc(OCc2nnc(SCC(=O)c3ccccc3)n2-c2ccccc2)cc1	17	1.2	-4	1	0	100*
C=CCC1(NC(C)c2ccccc2)CCCCC1 (configuration not stated)	-8	0.9	-1	-1	15	57*
Cc1nc(N2CCC(C)CC2)c2c(C)c(C(=O)Nc3ccc(C(F)(F)F)cc3)sc2n1	61*	0.27	1	-2	52	16
Cc1ccc(-c2nc(CS(=O)(=O)CC(=O)N3CCc4ccccc4C3)c(C)o2)cc1	2	-0.25	-1	-1	72*	-3
CCC(=O)NC(=S)Nc1ccc(NC(=S)NC(=O)c2ccccc2)cc1	61*	-0.79	.	.	58	-4
COc1ccc(-n2c(C)nc3sc4c(c3c2=O)CCC4)cc1	-6	-0.32	2	0	22	-2
Cc1ccc(NC(=O)CCSc2nnnn2-c2ccc3c(c2)OCO3)cc1C	16	-0.8	0	-1	73*	35
O=C(N/N=C/c1ccc2c(c1)OCO2)c1cc(-c2ccccc2Cl)nc2ccccc12	13	1.4	3	0	41	56*
CN1/C(=C\C(=O)COc2ccc3c(c2)OCO3)C(C)(C)c2ccccc21	56*	-1.7	-2	-4	85*	32
CCCCC1=CC2=C(c3ccco3)C(=O)C(C)(OC(=O)c3ccc(OC)cc3)C(=O)C2=CN1Cc1ccc(OC)cc1 (configuration not stated)	17	-1	0	5	-2	.
CCCOc1ccc(S(=O)(=O)NCCN2CCOCC2)c2ccccc12	30	0.2	-6	2	29	66*
CN(C)CCCCCCCCCCC(=O)/C=N/O	47	0.5	-1	0	.	99*
CC1CCCCN1C(=S)Nc1ccc2nc3n(c(=O)c2c1)CCCCC3 (configuration not stated)	-9	-0.79	3	3	42	59*
FC(F)(F)c1nc(NCc2cccnc2)c2ccccc2n1	-9	.	-4	-2	.	.
O=C(NCCO)c1nc(C(=O)c2ccccc2)c2ccccc2n1	.	.	3	0	.	.
Cc1ccc(S(=O)(=O)/N=C(/Nc2cccc(O)c2)c2ccccc2)cc1	0	.	2	0	.	.
SMILES	T cruzi inh	Dynein cargo inh	XBP1 UPR activ	UPR CHOP act	CHOP inh	Lmaj promast
CCc1c(C)sc(NC(=O)Cn2nc(C(F)(F)F)c3c2CCCC3)c1C#N	-9	0.44	-2	1	93*	-7
O=C1CSC(c2ccc([N+](=O)[O-])cc2)N1c1ccc(O)cc1 (configuration not stated)	-21	.	-2	-3	.	.
Cc1cccc(NCc2ccc(Br)cc2)n1	4	.	1	3	.	.
COCCCNC(=O)CSc1ccc(Cl)cc1	-11	-0.45	-1	-2	2	-8
O=S(=O)(c1ccc(S(=O)(=O)N2CCC(O)CC2)cc1)N1CCCC1	-3	.	-3	-1	.	.
Cc1ccc(NC(=S)NC2CCN(Cc3ccccc3)CC2)c(C)c1	9	1.2	-2	0	-14	91*
COc1cc(/C=N/NC(=O)c2cc(-c3cccn3C)n[nH]2)cc(OC)c1OC	5	0.28	6	1	-1	-4
CC(=O)Nc1ccc(S(=O)(=O)Nc2ccccc2C(=O)N2CCCCC2)cc1	-1	.	1	1	.	.
CN(C)C(=O)c1cn(-c2ccccc2)nc1-c1cc2ccccc2oc1=O	8	-0.55	-2	-1	7	-2
O=C1CSC(c2ccc([N+](=O)[O-])cc2)N1CCN1CCCCC1 (configuration not stated)	14	1.6	2	0	-8	86*
CCOC(=O)C1=C(N)Oc2cc(C)n(CCc3ccc(OC)c(OC)c3)c(=O)c2C1c1cccnc1 (configuration not stated)	37	-0.96	0	0	34	94*
COc1ccc(C(=O)C(/C=N/O)=N/Nc2ccc(F)cc2)cc1	-21	-0.58	-3	0	6	5
CC1(C)C(C=C(Cl)Cl)C1C(=O)N(Cc1cccc(Cl)c1)C1CCS(=O)(=O)C1 (configuration not stated)	-3	0.41	2	0	35	91*
Cc1c(N2CCCC2)cc2c(c1NC(=O)c1ccccc1Cl)C(C)(C)CC2(C)C	42	-0.45	-2	2	0	.
C=CCn1c(COc2ccc(Cl)cc2)nnc1SCC(=O)N/N=C/c1cccc(O)c1	12	-0.58	2	1	21	-2
CN(C)CCCSc1nc(-c2ccccc2)nc2c1CCC2	71*	0.52	-1	-1	9	26
COc1ccc(Cl)cc1NC(=S)NC(=O)c1ccco1	.	.	1	0	.	.
COc1ccccc1CN1CCCC(C(=O)N(C)Cc2ccccc2)C1 (configuration not stated)	27	0.9	.	.	-7	52*
CCN1C(=O)[C@H]2[C@@H](c3ccc(-c4ccc(F)cc4)cc3)N3CCCC[C@@]3(C(=O)OC)[C@H]2C1=O	23	.	-1	-1	.	.
CCC(CC)C(=O)N(CCc1ccc(OC)cc1)Cc1nc2ccccc2c(=O)[nH]1	-8	0.016	-3	1	53	100*
CC(=O)c1ccc(NC(=O)Cn2c3ccccc3c3nc(=O)cc(C)n32)cc1	-3	-0.00086	0	0	26	.

Compound activity from PubChem.
